Laboratory results taken from ChEMBL document CHEMBL4513216, “Probing the Open Global Health Chemical Diversity Library for Multistage-Active Starting Points for Next-Generation Antimalarials” (ACS Infect Dis, 2020).

Assay: Toxicity liver stage against HepG2, at 10uM
Type: cell-based
Set-up: test concentration 10 uM, cell line HepG2-A16-CD81EGFP
Conditions: human, HepG2-A16-CD81EGFP cells; read-out: INHIBITION
In short: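 Uninfected HepG2-A16-CD81EGFP cells, 3 × 10^3 per well, 1536-well, plated on prespotted compound at 10 μM final, parasite-free screening media added to match infected plates; puromycin 10 μM positive, DMSO 0.5% negative; run in parallel with 48 h PbLuc assay at 37 °C, 5% CO2; viability by CellTiter-Glo luminescence, normalized to controls.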

## O=C(NCCCN1CCOCC1)c1ccc(Cl)cc1Cl
  cytotoxicity at 10 µM: -3.64%

## CCCN1CCC(NC(=O)Nc2ccc(OC)c(OC)c2)CC1
  cytotoxicity at 10 µM: -13.4%

## CC(=O)NC[C@@H]1C=C(C)[C@H](CC(=O)NCCN(C)C)C[C@H]1C(C)C
  cytotoxicity at 10 µM: 0.939%

## O=C1N(Cc2ccccc2)C[C@H]2CN(Cc3ccccc3Cl)CCN12
  cytotoxicity at 10 µM: 2.23%

## CC(C)N1CCOC[C@H]1c1nc(-c2ccncc2)c[nH]1
  cytotoxicity at 10 µM: 6.73%

## CC1=C[C@@H](CN2CCCC2)[C@H](C(C)C)C[C@H]1Cc1nnc(C)o1
  cytotoxicity at 10 µM: 2.47%

## CCSc1ncccc1C(=O)NCc1ccc(N(C)C)cc1
  cytotoxicity at 10 µM: 4.36%

## CC(=O)N1N=C(c2cccs2)OC1C(=O)Nc1ccccc1 (stereo not drawn)
  cytotoxicity at 10 µM: -5.58%

## CCc1c(O)nc(SCC(=O)c2ccccc2)n(-c2ccccc2)c1=O
  cytotoxicity at 10 µM: 3.19%

## COCCn1/c(=N\C(=O)CN(C)S(C)(=O)=O)sc2cccc(F)c21
  cytotoxicity at 10 µM: -11.5%

## CC(=O)N1CCC2(CC1)NC(=O)[C@H]1CN(Cc3cccnc3)C[C@H]12
  cytotoxicity at 10 µM: -1.77%

## O=C(NC1CC1)N1CC[C@H]2[C@H]1CCN2c1ncccn1
  cytotoxicity at 10 µM: 3.08%

## CC(=O)N1CCC2(CCCN(S(=O)(=O)c3ccc(F)cc3)C2)C1 (stereo not drawn)
  cytotoxicity at 10 µM: 2.26%

## CC1c2ncc(Cn3cncn3)n2CCN1C(=O)[C@H]1CCCO1 (stereo partly drawn)
  cytotoxicity at 10 µM: -4.12%

## CN(C)CCNC(=O)c1cc2c(s1)CCN2S(C)(=O)=O
  cytotoxicity at 10 µM: 0.705%

## Cc1ccc(C(=O)N2CCC3(CC2)COCCN(S(C)(=O)=O)C3)cc1C
  cytotoxicity at 10 µM: 3.27%

## Cc1ccoc1C(=O)N1CC(C(=O)N2CCOCC2)C2(CCOCC2)C1 (stereo not drawn)
  cytotoxicity at 10 µM: -1.2%

## Cc1ccsc1C(=O)N1CC(C(=O)N2CCCC2)C2(CCOCC2)C1 (stereo not drawn)
  cytotoxicity at 10 µM: 3.68%

## O=S(=O)(NC1=NCN(CCc2ccccc2)CN1)c1ccc(F)cc1
  cytotoxicity at 10 µM: 3.47%

## CC1(C)Cc2ccccc2-c2nc(NCCO)[nH]c(=O)c21
  cytotoxicity at 10 µM: -5.46%

## CNC(=O)[C@H]1CCS(=O)(=O)[C@@H]2CN(Cc3ccc(OC)cc3)C[C@H]12
  cytotoxicity at 10 µM: -10.3%

## O=C(C1CCC1)N1CCC2(COCc3cnc(N4CCOCC4)nc32)C1 (stereo not drawn)
  cytotoxicity at 10 µM: -11.8%

## Cc1ccc(-c2nc(C3CCN(C(=O)c4ccnn4C)CC3)no2)cn1
  cytotoxicity at 10 µM: -5.17%

## c1cnnc(N[C@@H]2CC[C@@H]3CN(Cc4ccc5cc[nH]c5c4)C[C@@H]32)c1
  cytotoxicity at 10 µM: -0.423%

## COc1cc(CCC(=O)N2CCC(c3cc4nccnc4[nH]3)CC2)on1
  cytotoxicity at 10 µM: 3.67%

## Cc1cc(C)nc(C2(C)CCCN2CCO)n1 (stereo not drawn)
  cytotoxicity at 10 µM: -3.89%

## CNC(=O)C1CN(c2ccnc(C)n2)CCN1Cc1ccccc1 (stereo not drawn)
  cytotoxicity at 10 µM: 8.48%

## CC(C)N1CCCC(Cc2nccnc2Cl)CC1 (stereo not drawn)
  cytotoxicity at 10 µM: -3.97%

## CN(C)c1ncc(I)c(C2CCCCN2S(C)(=O)=O)n1 (stereo not drawn)
  cytotoxicity at 10 µM: 5.09%

## CC(C)C(=O)N1CCC(C)(c2cc(O)[nH]n2)CC1
  cytotoxicity at 10 µM: -14.5%

## NCCC(=O)N1CCC2(CC1)CN(C(=O)Cc1cccc(Cl)c1)CCO2
  cytotoxicity at 10 µM: 5.56%

## Cc1cc(CN2CCN(Cc3ccccc3F)CC2)no1
  cytotoxicity at 10 µM: 4.51%

## CC(C#N)CNC(=O)Nc1ccc(-c2ccc[nH]2)cc1 (stereo not drawn)
  cytotoxicity at 10 µM: 1.2%

## CC(=O)N1CCN(c2ccccc2CNc2ccc(C)cn2)CC1
  cytotoxicity at 10 µM: 11.2%

## NC(=O)c1cnc(NCC(=O)NCc2ccccc2)c(Cl)c1
  cytotoxicity at 10 µM: 3.89%

## Cn1nc(C(=O)NC2(c3ccccc3)CCC2)ccc1=O
  cytotoxicity at 10 µM: 1.42%

## Cc1ccc(NC(=O)N2CCOC(C)(c3cnn(C)c3)C2)c(C)c1 (stereo not drawn)
  cytotoxicity at 10 µM: 6.05%

## CC(NCc1ccnc(OC2CCC2)c1)c1cnn(C)c1 (stereo not drawn)
  cytotoxicity at 10 µM: 5.64%

## CCC1CN(CCNS(C)(=O)=O)c2ccccc2O1 (stereo not drawn)
  cytotoxicity at 10 µM: -2.67%

## CCc1noc(C)c1C(=O)NCc1c(C)nn(CCOC)c1C
  cytotoxicity at 10 µM: -9.35%

## Cc1c(F)cccc1NC(=O)N(C(C)CS(C)(=O)=O)C1CC1 (stereo not drawn)
  cytotoxicity at 10 µM: 8.29%

## O=C(c1cnc(NCCC2CCCO2)c(Cl)c1)N1CCCCC1 (stereo not drawn)
  cytotoxicity at 10 µM: -2.01%

## O=C(c1ccc(-n2cc(Br)cn2)cc1)N1CCN(c2cnccn2)CC1
  cytotoxicity at 10 µM: 1.52%

## COc1cc(C(=O)NS(=O)(=O)c2cncc(Br)c2)cc(OC)c1C
  cytotoxicity at 10 µM: 4.77%

## Cc1ncc2c(n1)CCN(C(C(N)=O)c1ccccc1)C2 (stereo not drawn)
  cytotoxicity at 10 µM: -2.62%

## CCN(CC)C(=O)Cc1csc(C(C)C)n1
  cytotoxicity at 10 µM: -1.55%

## O=C(NCCc1ccccn1)N1CCOC(c2ccccc2Cl)C1 (stereo not drawn)
  cytotoxicity at 10 µM: -7.75%

## COc1ccccc1C(C)CNC(=O)c1[nH]ncc1Br (stereo not drawn)
  cytotoxicity at 10 µM: 18.1%

## CCc1nc2n(n1)CCCC2NC(=O)Nc1ccc(F)cc1C#N (stereo not drawn)
  cytotoxicity at 10 µM: -0.802%

## CC(C)(NS(C)(=O)=O)c1nc(-c2cccc(Cl)c2)no1
  cytotoxicity at 10 µM: 2.31%

## CCS(=O)(=O)NCCNC(=O)c1cc(Cl)c2c(c1)OCCCO2
  cytotoxicity at 10 µM: 5.98%

## COc1ccc(CNC2CCN(CCc3ccncc3)CC2)cc1O
  cytotoxicity at 10 µM: -10.5%

## CCN(CC)C(=O)CCNC(=O)Cc1nc(-c2ccco2)oc1C
  cytotoxicity at 10 µM: 26.8%

## CC(C(=O)NCc1ccnc(N(C)C)c1)n1cncn1 (stereo not drawn)
  cytotoxicity at 10 µM: -9.7%

## Cc1nc(C(C)(C)NC(=O)Nc2cccc(C#N)c2)no1
  cytotoxicity at 10 µM: -7.79%

## O=C(NS(=O)(=O)c1cc(Cl)sc1Cl)c1cccc2c1OCCO2
  cytotoxicity at 10 µM: 5.32%

## Cc1nc(CCNC(=O)N2CCC(Cc3cnn(C)c3)C2)cs1 (stereo not drawn)
  cytotoxicity at 10 µM: -6.13%

## Cc1cnn(CC2CCCCN2CC(=O)NCc2ccccn2)c1 (stereo not drawn)
  cytotoxicity at 10 µM: -6.16%

## O=C(NCCc1nccs1)C1CCCN(Cc2ccco2)C1 (stereo not drawn)
  cytotoxicity at 10 µM: 1.5%

## Cc1nc2cc(CNC(=O)C3CC(=O)N(CCN(C)C)C3)ccc2n1C (stereo not drawn)
  cytotoxicity at 10 µM: -4.31%

## Cc1ccccc1CN(CCN(C)C)Cc1ccc(C(=O)O)cc1
  cytotoxicity at 10 µM: -1.6%

## CN(C)CCNc1cc(-c2ncccn2)c2cc[nH]c2n1
  cytotoxicity at 10 µM: 6.39%

## Cc1cc(C(=O)N2C[C@@H](CN(C)CCN(C)C)[C@@H](CO)C2)nc(C)n1
  cytotoxicity at 10 µM: 7.01%

## CCC/C=C/c1ccc(CN2CCCC2)cn1
  cytotoxicity at 10 µM: -16.1%

## COC(=O)C(CO)NC(=O)c1cn(Cc2ccccc2F)nn1 (stereo not drawn)
  cytotoxicity at 10 µM: -1.14%

## O=C(NCCc1c[nH]cn1)C1CCCN(C2CCOCC2)C1 (stereo not drawn)
  cytotoxicity at 10 µM: 1.58%

## Cc1nc2c(c(NC3CCN(Cc4ccccc4)CC3)n1)CCNCC2
  cytotoxicity at 10 µM: -6.74%

## Cc1nn(C)cc1CN1CCCn2nc(CNC(=O)C3CCC3)cc2C1
  cytotoxicity at 10 µM: 2.84%

## COCCn1cnnc1Cn1ccnc1-c1ccccc1C
  cytotoxicity at 10 µM: -7.58%

## CNc1ncccc1C(=O)N1CCCC2(C1)C(=O)N(C)c1ccccc12 (stereo not drawn)
  cytotoxicity at 10 µM: -5.27%

## Cc1cc(=O)c(C(=O)N2CCCCC2c2ccc(F)cc2)c[nH]1 (stereo not drawn)
  cytotoxicity at 10 µM: 3.71%

## COc1ccc(C(=O)N2C[C@@H](C)[C@@](C)(O)C2)cc1N1CCOCC1
  cytotoxicity at 10 µM: 11.3%

## NC(=O)NCCC(=O)NCc1cccnc1N1CCc2ccccc2C1
  cytotoxicity at 10 µM: 4.92%

## CN(C)CCNC(=O)c1ccc(OC2CCN(S(C)(=O)=O)CC2)c(Cl)c1
  cytotoxicity at 10 µM: 1.33%

## Cc1nc[nH]c1CN1CCN(C(=O)c2cccs2)[C@H]2CS(=O)(=O)C[C@H]21
  cytotoxicity at 10 µM: -0.0714%

## CCCn1ccc(C(=O)N2CCOC(c3nc(-c4cccs4)no3)C2)n1 (stereo not drawn)
  cytotoxicity at 10 µM: 8.54%

## CCN(CC)Cc1ccc(C(=O)N2CCCC2Cn2cc(C)cn2)o1 (stereo not drawn)
  cytotoxicity at 10 µM: -11.4%

## CC(C)C(=O)NS(=O)(=O)c1ccc(C#N)cc1C(F)(F)F
  cytotoxicity at 10 µM: -12.3%

## Cc1cnn(CC2CCCN2Cc2nnc(C)o2)c1 (stereo not drawn)
  cytotoxicity at 10 µM: -11.2%

## COc1ccccc1N1CCC(CNS(=O)(=O)c2cccc(C#N)c2)C1 (stereo not drawn)
  cytotoxicity at 10 µM: -4.13%

## Cc1ncsc1C(=O)N(C)Cc1cccnc1
  cytotoxicity at 10 µM: -5.57%

## Cc1nc2cc(=O)[nH]n2c(C)c1CC(=O)NCCCc1ccccc1
  cytotoxicity at 10 µM: -7.33%

## CCN1CCN(C(=O)c2cccn2Cc2ccccc2)CC1
  cytotoxicity at 10 µM: -12.3%

## Cc1cnc(CN2CCCC2c2noc(C3CC3)n2)cn1 (stereo not drawn)
  cytotoxicity at 10 µM: -13.5%

## Cc1cccc(OCC(=O)N2CCN(C3CCOC3=O)CC2)c1C (stereo not drawn)
  cytotoxicity at 10 µM: -15%

## CC(Cn1cccn1)NC(=O)N1CCN(Cc2ccncc2)CC1 (stereo not drawn)
  cytotoxicity at 10 µM: -20.8%

## Cc1cnn(C2CCCN(C(=O)COc3ccc(C(N)=O)cc3)C2)c1 (stereo not drawn)
  cytotoxicity at 10 µM: -0.0295%

## CC(C)C(Sc1nnnn1-c1ccccc1)C(=O)NCc1cccnc1 (stereo not drawn)
  cytotoxicity at 10 µM: -3.02%

## CN(C)C(=O)CS(=O)(=O)Cc1cc(Cl)c2c(c1)OCO2
  cytotoxicity at 10 µM: -6.24%

## CSC(C)C(=O)N1CCCN(Cc2cscn2)CC1 (stereo not drawn)
  cytotoxicity at 10 µM: -2.19%

## CCOCC(O)CN1CCN(C(=O)Cc2ccccc2C)CC1 (stereo not drawn)
  cytotoxicity at 10 µM: -3.43%

## CCCSCC(=O)NS(=O)(=O)c1ccc2c(c1)OCCO2
  cytotoxicity at 10 µM: -9.78%

## Fc1cccc(-c2nc(CN3CCOC(Cn4cncn4)C3)co2)c1 (stereo not drawn)
  cytotoxicity at 10 µM: -11.4%

## CCSc1nnc([C@@H](N)CC(C)C)o1
  cytotoxicity at 10 µM: -2.39%

## O=C([C@@H]1CC[C@@H]2[C@@H](CCN2Cc2ccoc2)O1)N1CCCC1
  cytotoxicity at 10 µM: -10.2%

## Cc1cccc(CN2C(=O)C[C@H]3[C@@H]2CCN3Cc2ccc(F)cc2)n1
  cytotoxicity at 10 µM: 2.2%

## CCN1CCC2(CC1)CC(NCc1cccs1)c1ccccc1O2 (stereo not drawn)
  cytotoxicity at 10 µM: -11.6%

## O=C(c1ccoc1)N1C[C@@H]2OCCN(c3ncccn3)[C@@H]2C1
  cytotoxicity at 10 µM: 5.09%

## COCCNC(=O)[C@H]1CN(Cc2sccc2C)C[C@H]2OCC[C@@H]12
  cytotoxicity at 10 µM: 2.05%

## COc1ccc(CN2C[C@@H]3CN(Cc4ccoc4)C[C@@H]3C2=O)cc1
  cytotoxicity at 10 µM: -8.37%

## COCC(=O)N1CCC[C@]2(C(=O)N(C)C)CN(c3ccccn3)C[C@@H]2C1
  cytotoxicity at 10 µM: -10.1%

## Cc1ccc(C(CNCc2c[nH]nc2C)N(C)C)cc1 (stereo not drawn)
  cytotoxicity at 10 µM: 8.42%

## CN1CC2(CCN(CC3CC3)CC2)COc2ccccc2S1(=O)=O
  cytotoxicity at 10 µM: -0.697%

## Cc1cccc(CN2CC[C@H]3CO[C@H](CNC(=O)N(C)C)[C@H]3C2)c1
  cytotoxicity at 10 µM: 1.47%

## CS(=O)(=O)NC[C@@H]1OC[C@H]2CN(Cc3ccsc3)CC[C@H]21
  cytotoxicity at 10 µM: 14.3%

## c1ccc(CN2CCC3(CC2)CCN(Cc2cccs2)C3)nc1
  cytotoxicity at 10 µM: 4.17%

## CCCOc1ccc(C(=O)N2CC[C@@H]3CC[C@H](C2)N3)cc1Cl
  cytotoxicity at 10 µM: -6.94%

## O=C(Cc1ccccn1)N1C[C@H]2CC[C@@H](C1)N(Cc1ccccc1)C2=O
  cytotoxicity at 10 µM: -13%
